Screening results from PubChem.
TRPC6 act – mouse TRPC6 channel activation; Q61143; HEK293-TRPC6 membrane potential dye fluorescence; hits give high values; B-score at 10 µM; 310,000 tested, 0.13% active;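 active = B-score of the integrated fluorescence ratio above library mean plus 3 SD, and starting fluorescence ratio within library mean plus 5 SD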;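 also: higher score means more depolarization so channel activation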
TRPC4 act – TRPC4 (mouse) channel activation; Q9QUQ5; AID 2237; 310,000 tested, 0.49% active; HEK293 TRPC4beta/mu-opioid, Fluo4 calcium fluorescence; hits give high values; B-score at 10 µM;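 active = B-score above 5 SD of library B-scores, and initial fluorescence ratio not above library mean plus 5 SD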;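 also: positive B-score marks a calcium rise read as TRPC4 activation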
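Technique: kinetic Fluo4 calcium fluorescence; Test system: TRPC4beta and mu-opioid receptor HEK293 stable cells; Measure: B-scored integrated calcium fluorescence ratio; Benchmarks: low control buffer alone, high control maximal DAMGO; Schedule: 45 min room-temperature Fluo4 loading, 110 s read.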
TRPC6 inh – blocks the mouse TRPC6 cation channel; 310,000 tested, 1.1% active; Q61143; B-score at 10 µM; HEK293-TRPC6, membrane potential dye, ACh-evoked depolarization; hits give low values;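 active = B-score under library mean minus 3 SD, initial fluorescence not abnormally high, positive integrated signal ratio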;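 also: B-score derived from integrated fluorescence ratio over the kinetic read; more negative B-score means stronger inhibition of depolarization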
TRPC4 PAM – allosteric potentiators of mouse TRPC4 channel | Q9QUQ5 | HEK293 TRPC4beta/mu-opioid, DAMGO EC20, Fluo-4 Ca2+ flux; hits give high values | B-score at 10 µM | 310,000 tested, 0.42% active | AID 2227;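 active = B-score of calcium response area above 5 SD of library B-scores, with initial fluorescence ratio within 5 SD of library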;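 also: B-score of integrated fluorescence ratio over time as area under calcium response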
TRPC4 inh – TRPC4 (mouse) channel inhibition | AID 2247 | HEK293 TRPC4beta/mu-opioid, DAMGO-evoked Fluo4 calcium flux; hits give low values | B-score at 10 µM | 300,000 tested, 0.39% active;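 active = B-score over 3 SD under the library average, no early fluorescence shift, positive overall ratio signal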
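Material: HEK293 cells with stable TRPC4beta plus mu-opioid receptor expression; probe or stimulus: DAMGO in two steps, submaximal then maximal; technique: Fluo4 calcium fluorescence by kinetic imaging, 5 s 1 Hz baseline; measure: integrated fluorescence ratio relative to baseline, converted to per-well B score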
Starred values were filed as active, the others as inactive; i = inactive. Rows were chosen to be rich in hits. Some 2.3% of all compounds tested hit in one or more screens of this group.

SMILES | TRPC6 act | TRPC4 act | TRPC6 inh | TRPC4 PAM | TRPC4 inh
CCN(CC)CCNC(=O)c1cc2c(-c3cccc(OC)c3)nn(C)c2s1 | i | i | i | 17* | i
O=C(NC(=S)NNC(=O)c1cccs1)c1ccc(Br)o1 | i | 180* | i | i | i
COc1ccc(NC(C)C(=O)N/N=C/c2ccccc2OCc2cccc(Br)c2)cc1 (centres undefined) | i | i | i | i | i
CC(C)CCOc1ccc(C(=O)NCC(c2ccco2)N(C)C)cc1 (centres undefined) | i | i | i | i | -7*
COc1ccc(-c2n[nH]c(C)c2-c2ccc(Cl)cc2)c(O)c1 | i | i | i | i | i
OCC1(CCCc2ccccc2)CCN(Cc2cc(F)ccc2F)CC1 | i | i | i | i | -7*
NC1=NC[C@H](CC2CCCCC2)N1CCc1cc(C(F)(F)F)cc(C(F)(F)F)c1 | i | 67* | i | i | i
O=C(O)CN1C(c2ccccc2O)Nc2ccc(Br)cc2C1c1ccccc1 (centres undefined) | i | i | i | i | -5*
CCN(CC)CCOC(=O)c1cccc(OC)c1 | i | 80* | i | i | i
Cc1ccccc1C(=O)Nc1c(C(=O)N(CCN(C)C)Cc2ccco2)oc2ccccc12 | i | 45* | i | i | -6*
Cc1ccc(S(=O)(=O)NC(C(=O)Oc2cc3oc(=O)cc(C)c3cc2Cl)C(C)C)cc1 (centres undefined) | i | i | i | 15* | i
CC(C)(C)c1ccc(C(=O)N2CCC(=O)N(C(COCc3ccccc3)Cc3ccccc3)CC2)cc1 (centres undefined) | i | 50* | i | i | i
Cc1cccc(C(=O)NC2CCN(CC(=O)NCc3ccccc3F)CC2)c1 | i | i | i | i | i
CC(C)NC(=O)COc1ccc2c(c1)C(=O)CC(C)(C)O2 | i | i | i | i | i
COc1ccc(C2CC(c3ccc(OC)cc3OC(C)=O)=NN2C(=O)c2ccccc2)cc1 (centres undefined) | i | i | i | 11* | i
Cc1ccc(OCC(=O)NNC(=S)NC(=O)c2ccc(Br)o2)c(C)c1 | i | 69* | i | 20* | -6*
CNC(=S)N1N=C(c2ccccc2)CC1c1ccc(OC)c(OC)c1 (centres undefined) | i | i | i | 11* | i
CC1(c2ccc(OC(F)F)cc2)NC(=O)N(CC(=O)c2ccc3c(c2)OCO3)C1=O (centres undefined) | i | 62* | i | i | i
Cn1c(=O)[nH]c(=O)c2c1nc1n2CC(COc2ccc3ccccc3c2)O1 (centres undefined) | i | i | i | i | i
Cn1c(CCN2CCCCC2)nc2cc(NC(=O)COc3ccc(Cl)cc3)ccc21 | i | i | i | i | i
CCN1CCN(c2ncc(C(=O)Nc3cc(Cl)ccc3OC)c3ccccc23)CC1 | i | i | i | 12* | i
CCOP(=O)(OCC)c1nc(-c2cccc3ccccc23)oc1N1CCCCC1 | i | i | i | 23* | i
CCCCN(CC)CCCNC(=O)Cn1nc(Cc2cccnc2)c2ccccc2c1=O | i | 134* | i | i | i
C=CCN(C(=O)Cn1nnc2ccccc21)C(C(=O)NCCOC)c1ccc(OC)cc1OC (centres undefined) | i | i | i | i | i
Cn1nc(-c2ccc(Cl)cc2)nc2c(=O)n(C)c(=O)nc1-2 | i | i | -5.1* | i | i
SMILES | TRPC6 act | TRPC4 act | TRPC6 inh | TRPC4 PAM | TRPC4 inh
CCSC1=N/C(=C\c2ccc(OC)cc2)C(=O)N1 | i | i | i | 86* | i
COc1cccc(NC(=O)C2CCN(S(=O)(=O)c3ccc4c(c3)C(C)(C)C(=O)N4C)CC2)c1 | i | i | i | i | i
Cc1nnc2ccc(-c3cccc(NC(=O)c4ccc(Br)o4)c3)nn12 | i | i | i | i | i
COC(=O)C1=C(C)N(Cc2ccccc2)C(=S)N[C@H]1c1ccccc1 | i | i | i | i | -6*
O=S(=O)(c1ccccc1)N1CCN(C/C=C/c2ccccc2)CC1 | i | i | i | i | -6*
Cc1ccc(Cl)cc1NC(=O)CCN1C(=O)C2C3CCC(C3)C2C1=O (centres undefined) | i | i | i | i | i
CCOCCCNCc1cc(Br)ccc1OCc1ccccc1 | i | i | i | i | -6*
COc1cc(C2(c3ccc(O)c(OC)c3)C(=O)Nc3c(C)cc(Br)cc32)ccc1O | i | i | i | 27* | i
CC1=C([N+](=O)[O-])C(c2ccc(Cl)cc2)NC(=O)N1C (centres undefined) | i | i | i | i | i
O=[N+]([O-])c1ccc(C[n+]2cc(-c3ccc(Cl)c(Cl)c3)n3c2CCCCC3)cc1 | i | i | i | i | i
CCCN1CCC(NC(=O)Cc2cccc(C)c2)CC1 | i | 89* | i | i | i
Cc1ccc(NC(=O)CCCCCN2C(=O)[C@@H]3Cc4ccccc4CN3C2=O)cc1 | i | i | i | i | i
CCCCC(=O)Oc1c(S(=O)(=O)c2ccc(C)cc2)c(C)nn1C(C)(C)C | i | i | i | i | i
COC(=O)c1ccc(CNC(=O)c2coc3ccccc3c2=O)cc1 | i | i | i | i | i
CCOCCCn1cnc2c(c1=O)c1nc3ccccc3nc1n2-c1ccc(C)cc1 | i | i | i | i | -8*
O=C(Nc1c(C(=O)N2CCN(c3ccccn3)CC2)oc2ccccc12)c1cccc([N+](=O)[O-])c1 | i | i | i | i | i
COc1ccc(CN(C(=O)c2ccc(-c3ccccc3)[nH]2)C(C(=O)NCC2CCCO2)c2ccc(C)o2)cc1 (centres undefined) | i | i | i | i | i
Cc1ccc2[nH]c(C(=O)NN=C3CCCCC3)c(-c3ccccc3)c2c1 | i | i | i | 10* | i
N#Cc1ccc(CSc2nnc(NC(=O)CCc3nc4ccccc4c(=O)[nH]3)s2)cc1 | i | i | i | i | i
Cn1c(N2CCN(C(=O)Nc3ccc(F)cc3)CC2)nc2ccccc21 | i | 88* | i | i | i
COCCCNC(=O)C(=O)Nc1cc2c3c(c1)CCN3C(=O)CC2 | i | i | i | i | i
O=C(NCCCN1CCCCCC1)C1CCCN(S(=O)(=O)c2cccc3nsnc23)C1 (centres undefined) | i | i | i | i | i
COC(=O)c1cn(-c2ccccc2)nc1-c1ccc(OC)cc1 | i | i | i | i | i
COc1nc(-c2ccccc2Cl)ccc1C#N | i | i | i | i | -6*
CCOC(=O)C1=C(C)N=c2s/c(=C/c3cccc([N+](=O)[O-])c3O)c(=O)n2C1c1ccc(OC)cc1OC (centres undefined) | i | i | -5.2* | i | i
